Assay outcomes: PubChem BioAssay, The Scripps Research Institute Molecular Screening Center
In the library only some 2.6% were active in any assay of this set; here they are far more common.
OX1R antag-1: OX1R (HCRTR1) antagonists, primary screen, fluorescence, CHO/OX1R cells, Fluo-8 calcium, orexin A. inhibition, % at 5 µM. actives 0.43% (n = 330,000). Fluo-8 calcium fluorescence;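 active means inhibition above its plate's threshold, mean inhibition of all tested compounds on the plate plus 3 SD, cut at about 37% in these data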
OX1R antag-2: antagonists of human orexin 1 receptor (OX1R). OX1R-expressing cells, FRET antagonist read-out. inhibition, % at 6.6 µM. actives 1.8% (n = 330,000). AID 485270, 2010; in the data active means inhibition mostly above about 38%, no sharp cut-off; inactive means mostly below about 40%
CHO parental Ca: ATP-evoked calcium signal inhibitors, parental CHO, primary screen, counter-screen for OX1R antagonist project, cell-based, fluorescence, Fluo-8 calcium dye | parental CHO-K1, ATP-induced calcium, Fluo-8 fluorescence | actives 0.63% (n = 330,000) | inhibition, % at 5.6 µM;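 active means inhibition above that plate's mean sample inhibition plus 3 SD, cut at about 26% in these data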
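Test system: untransfected parental CHO cell line; also added: ATP stimulus; dosing: 5.6 µM, single dose; signal: calcium-sensitive Fluo-8 fluorescence; measure: percent inhibition of ATP-evoked calcium rise, normalized to controls; benchmarks: low control ATP plus DMSO, high control DMSO only; replication: one well per compound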
OXTR potentiate: human OXTR potentiators, primary screen, fluorescence, CHO-OTR cells, Fluo-8 calcium; AID 2445, 2010; activation, % at 3 µM; Oxytocin receptor (Homo sapiens), P30559; Fluo-8 calcium fluorescence, potentiator mode; 0% = oxytocin EC15, 100% = EC100; actives 0.061% (n = 320,000);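 active means activation above that plate's cutoff, the mean activation of tested compounds plus 3 SD, cut at about 6.6% in these data, passing the limit was not always enough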
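test system = CHO-OTR cells, human receptor | compound = single-point 3.0 µM | schedule = 6 min compound pre-incubation at room temperature, 100 s kinetic read | signal = Fluo-8 no-wash calcium dye fluorescence, excitation 470-495 nm, emission 515-575 nm | repeats = single well per compound, singlicate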
V1aR counter: agonists of human V1a receptor, primary screen, counter-screen for OXTR agonist project, fluorescence, CHO-V1R cells | Vasopressin V1a receptor (Homo sapiens), P37288 | actives 0.25% (n = 320,000) | activation, % at 3 µM | Fluo-8 calcium fluorescence, agonist mode; 0% DMSO, 100% 3 nM vasopressin;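 active means activation above the mean activation of all tested compounds plus 3 SD, per screening run, cut at about 20% in these data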;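 further: signal is peak over basal fluorescence ratio across a 100 second FLIPR read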
Target sequence (P37288 whole entry, looked up): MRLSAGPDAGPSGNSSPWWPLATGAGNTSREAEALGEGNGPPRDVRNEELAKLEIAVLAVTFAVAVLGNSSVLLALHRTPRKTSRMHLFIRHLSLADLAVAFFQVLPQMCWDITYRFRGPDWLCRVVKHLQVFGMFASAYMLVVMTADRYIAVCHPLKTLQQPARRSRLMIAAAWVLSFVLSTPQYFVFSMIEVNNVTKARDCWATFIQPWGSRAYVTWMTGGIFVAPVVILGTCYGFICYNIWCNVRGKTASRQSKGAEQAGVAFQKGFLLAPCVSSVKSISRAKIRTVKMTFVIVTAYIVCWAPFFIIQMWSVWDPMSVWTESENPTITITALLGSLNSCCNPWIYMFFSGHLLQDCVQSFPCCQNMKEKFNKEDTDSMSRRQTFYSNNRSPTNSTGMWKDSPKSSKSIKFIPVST
OXTR agonist: human OXTR agonists, primary screen, fluorescence, CHO-OTR cells, Fluo-8 calcium | Fluo-8 calcium fluorescence; normalized: DMSO 0%, oxytocin 100% | Oxytocin receptor (Homo sapiens), P30559 | AID 2435, 2010 | actives 0.32% (n = 320,000) | activation, % at 3 µM;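 active means activation above the mean of all tested compounds plus 3 SD, cutoff set per screening run, cut at about 20% in these data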;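 further: peak over basal fluorescence ratio from a 100 s FLIPR kinetic read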
A number is an active result; n = inactive; x = no result given.

SMILES	OX1R antag-1	OX1R antag-2	CHO parental Ca	OXTR potentiate	V1aR counter	OXTR agonist
CCOCc1c(C(=O)NC2=Nc3ccccc3NC(CC)=C2C(=O)OCC)oc2ccccc12	n	39.5	n	n	n	n
O=[N+]([O-])c1ccc(/C=C/C2=NN(c3ccccc3)C(c3ccco3)C2)cc1 (centres undefined)	80	n	69	n	27	34
CCc1nnc(N/N=C/c2c(C)[nH]c3ccccc23)n1N	n	67.8	n	n	n	n
O=S(=O)(CCc1nc2ccccc2o1)c1ccc2ccccc2c1	n	45	n	n	n	n
C[C@@H]1NC(=O)[C@H](CC(N)=O)NC(=O)c2cc([N+](=O)[O-])cc(I)c2OCC[C@@H](C(=O)NC(CC(=O)O)C(N)=O)NC1=O (some centres undefined)	n	n	n	n	n	n
CC(=O)Nc1ccc(Nc2ncnc(N)c2[N+](=O)[O-])cc1	n	37	n	n	n	n
CCc1nnc(SCC(=O)Nc2nccs2)n1CC	n	n	n	n	n	n
COc1ccc(NC(=O)/C(C#N)=C\c2ccc(N3CCOCC3)o2)cc1	54.4	58.9	46.6	n	116.6	70.2
CCC(=O)N1CCc2cc(S(=O)(=O)NCCC(=O)N3CC=C(c4ccccc4)CC3)ccc21	n	55	n	n	n	n
Cc1cccc(C(=O)Nc2nnc(Cc3ccccc3)s2)c1	n	n	n	n	n	n
CNc1nc(-c2c(C)n(C)c3ccc(OC)cc23)cs1	n	n	n	n	n	n
CCCC[C@@]1(C2CCCC2)Cc2cc(OCC(=O)O)c(Cl)c(Cl)c2C1=O	n	43	n	n	n	n
CCCCCCCCCCCCCCCC[N+](C)(C)CCN(Cc1ccc(OC)cc1)c1ncccn1	46.2	n	64.2	n	n	n
C/C=C(/C)C(=O)O[C@@H]1[C@H](OC(=O)C=C(C)C)c2c(ccc3ccc(=O)oc23)OC1(C)C	n	n	n	n	n	n
CN1C(=O)/C(=C/c2ccc(C(=O)Nc3ccc(O)cc3C(=O)O)cc2)SC1=S	n	n	n	n	n	n
O=C(Oc1ccc(Cl)cc1)N1CCOCC1	n	n	n	n	n	n
COC(=O)c1ccccc1C(=O)c1ccc2c(c1)NC(=O)CO2	n	n	n	n	n	n
COc1ccccc1OCCNC(=O)c1cc(C2CC2)nc2c1cnn2C(C)C	n	n	n	n	n	n
Cn1nc(C(F)(F)F)c(-c2ccc(Br)cc2)c1NC(=O)Nc1ccc(F)cc1F	46	n	n	n	n	n
CN(C(=O)COC(=O)CCCN1C(=O)c2cccc3cccc(c23)C1=O)C1CCS(=O)(=O)C1 (centres undefined)	n	67	n	n	n	n
O=C(CCNS(=O)(=O)c1ccc2nsnc2c1)N1CCN(c2ccncc2)CC1	n	51	n	n	n	n
COc1ccc(NS(=O)(=O)c2cc(NC(=O)c3ccc(=O)[nH]n3)ccc2C)cc1	n	n	n	n	n	n
O=C(CSc1cccc[n+]1[O-])Nc1cc([N+](=O)[O-])ccc1Cl	n	43	n	n	n	n
COC(=O)c1ccc(C)c(NC(=O)c2c(-c3ccccc3)noc2C)c1	n	38.3	n	n	n	n
Cc1[nH]c2ccccc2c1/C=N/NC(=O)c1cc(C(C)(C)C)[nH]n1	n	38.1	n	n	n	n
SMILES	OX1R antag-1	OX1R antag-2	CHO parental Ca	OXTR potentiate	V1aR counter	OXTR agonist
Cc1ccc(S(=O)(=O)N2CCCCC2)cc1NC(=O)COC(=O)c1ccc(=O)[nH]c1	n	n	n	n	n	n
O=C(/C=C/c1ccc([N+](=O)[O-])s1)N1CCCC1	n	51.6	n	n	n	n
Cc1ccc(-c2nc(CS(=O)CC(=O)NCCN3CCCCC3C)c(C)o2)cc1 (centres undefined)	n	n	n	n	n	n
O=S(=O)(/N=S1/CC=CCN1S(=O)(=O)c1ccccc1)c1ccccc1 (centres undefined)	n	n	n	n	31	29
Cc1cc2c(cc1S(=O)(=O)N1CCN(c3ccc(Cl)cc3)CC1)OCCN2C	n	n	n	n	n	n
COc1ccc(S(=O)(=O)N2CCCOC2CNC(=O)C(=O)NCCc2ccco2)cc1C (centres undefined)	n	70	n	n	n	n
O=C(C[C@@H]1C/C=C\C[C@@H](NC(=O)OCC2c3ccccc3-c3ccccc32)C(=O)OCCNC1=O)N[C@@H](CO)Cc1ccccc1	n	n	n	n	n	n
CCc1ccc(N(CC(=O)N2CCCCCC2)S(C)(=O)=O)cc1	n	n	n	n	n	n
COC(=O)Cc1cc(C)cc2c(=O)cc(-c3ccoc3)oc12	n	n	n	n	n	n
Cc1ccccc1Nc1nc(N)nc(CSc2nc3ccccc3s2)n1	n	67	n	n	n	n
O=C(NCc1ccco1)C1CCN(C(=O)c2ccc([N+](=O)[O-])cc2)CC1	n	53	n	n	n	n
CCOCCCNC(=O)CN1C(=O)c2ccccc2Sc2ncccc21	n	n	n	n	n	n
Cc1onc(-c2ccccc2)c1C(=O)NNC(=S)NC(=O)c1ccc(Cl)cc1Cl	n	n	n	n	101.5	101.9
CCN(C(=O)COC(=O)CCCN1C(=O)c2cccc3cccc(c23)C1=O)C1CCS(=O)(=O)C1 (centres undefined)	n	53	n	n	n	n
CCCCOc1ccc(S(=O)(=O)N2CCCCC2)cc1	n	n	42	n	n	n
COC(=O)C1CCN(C(=O)CSc2nnc(-c3ccccc3)o2)CC1	n	n	n	n	n	n
CC(C)(C)C(=O)N1CCN(c2ccnc3cc(Cl)ccc23)CC1	n	n	n	n	n	n
COc1ccc(CCNC(=O)COC(=O)c2cc(S(=O)(=O)N3CCCC3)ccc2O)cc1	n	n	n	n	n	n
Cc1ccc(C)c(NC(=O)c2ccccc2NS(=O)(=O)c2cc([N+](=O)[O-])ccc2C)c1	n	55.1	n	n	n	n
CCS(=O)c1ccccc1C(=O)OCC(=O)N1CCC(c2ccccc2)=N1 (centres undefined)	n	n	n	n	n	n
Cc1ccc(NC(=O)CN(C)S(=O)(=O)c2cccc3nsnc23)cc1	n	n	n	n	n	n
Cc1ccc(C)c(S(=O)(=O)N2CCCOC2CNC(=O)C(=O)NCCc2ccco2)c1 (centres undefined)	n	63	n	n	n	n
COCC(C)n1c(SCC(=O)N2CCc3ccccc3C2)nc2ccccc2c1=O (centres undefined)	n	70	n	n	n	n
CCOc1ccc(S(=O)(=O)Nc2ccc(C(=O)N3CC(C)OC(C)C3)cc2)cc1 (centres undefined)	n	n	n	n	27	34
COc1ccccc1CNC(=O)CN(C)Cc1ccc(SC)cc1	n	n	n	n	n	n
